Results from ChEMBL document CHEMBL4257465, “Strigolactones: a plant phytohormone as novel anti-inflammatory agents” (Medchemcomm, 2018).
Active and inactive are the calls of the source. No cut-off for these calls is given here.

Assays:
[1] = test system: RAW264.7; test: Antiinflammatory activity in LPS-induced mouse RAW264.7 cells assessed as IL-6 levels at 5 uM pretreated for 2 hrs followed by LPS stimulation and measured after 6 hrs by ELISA (reference value: 472.3 +/- 25.8 pg/ml); type: functional
In short: (§1)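 RAW264.7 murine macrophages (DMEM, 10% serum, 37 °C, 5% CO2) seeded at 5 × 10^5 cells per well, pretreated 2 h with compound at 10, 5, 2.5 or 1.25 μM (DMSO 0.1% v/v), then LPS (E. coli 0127:B8) 100 ng mL−1 added. Supernatant TNF-α or IL-6 read by mouse ELISA kit after 6, 12 and 24 h. Mean ± SD, n = 3, three independent experiments.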

[2] = test system: RAW264.7; test: Antiinflammatory activity in LPS-induced mouse RAW264.7 cells assessed as IL-6 levels at 1.25 uM pretreated for 2 hrs followed by LPS stimulation and measured after 12 hrs by ELISA (reference value: 1394 +/- 62.6 pg/ml); type: functional; in short: as §1
[3] = test system: RAW264.7; test: Antiinflammatory activity in LPS-induced mouse RAW264.7 cells assessed as IL-6 levels at 10 uM pretreated for 2 hrs followed by LPS stimulation and measured after 12 hrs by ELISA (reference value: 1394 +/- 62.6 pg/ml); type: functional; in short: as §1
[4] = Cytotoxicity against mouse RAW264.7 cells assessed as cell viability at 10 uM after 48 hrs by MTT assay (reference value: 100%); type: cell-based; conditions: read-out: Activity
In short: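 RAW264.7 cells seeded at 4 × 10^3 per well, cultured overnight, exposed to compound (DMSO 0.1% v/v) for 48 h. MTT 0.5 mg mL−1 added for 4 h at 37 °C, formazan dissolved in DMSO, OD570 read. Viability relative to medium-only cells set as 100%. Mean ± SD (n = 5), three independent experiments.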

[5] = test system: Danio rerio; test: In-vivo antiinflammatory activity in 4 days post fertilized zebrafish larvae harboring coronilla-eGFP/Lyc-dsRed assessed as reduction in macrophage recruitment to wounded tail at 5 to 20 uM measured after 3 to 6 hrs by fluorescence microscopic analysis; type: functional, organism-based
In short: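 Double transgenic neutrophil/macrophage reporter larvae (Coronilla-eGFP/Lyc-dsRed), 4 dpf, tail-cut. […] Neutrophils and macrophages gathering at the wound imaged by fluorescence microscopy at 3 and 6 h. 6–8 larvae per group. Uncut larvae serve as blank, untreated cut larvae as control.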

[6] = biological target: MAP kinase p38 (Mus musculus) (UniProt P47811+O08911+Q9WUI1+Q9Z1B7); test: Inhibition of LPS-induced p38 MAPK phosphorylation in mouse RAW264.7 cells after 4 hrs by Western blot analysis; type: cell-based
In short: (§2)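 RAW264.7 cells at 2 × 10^6 per well given fresh medium with compound (10, 5, 2.5, 1.25 μM) plus LPS 500 ng mL−1 for 4 h. Lysed in IP buffer with 1 mM PMSF, protein by BCA. Run on 12.5% SDS-PAGE and blotted. Phospho and total ERK1/2 (Thr202/Tyr204), p38 (Thr180/Tyr182), IκBα (Ser32/36) and NF-κB p65 detected by ECL. Mean ± SD, n = 3.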

[7] = biological target: Transcription factor p65 (Mus musculus) (UniProt Q04207); test: Inhibition of LPS-induced NFkappaB p65 phosphorylation in mouse RAW264.7 cells after 4 hrs by Western blot analysis; type: cell-based; in short: as §2
[8] = test system: RAW264.7; test: Antiinflammatory activity in LPS-induced mouse RAW264.7 cells assessed as IL-6 levels at 1.25 uM pretreated for 2 hrs followed by LPS stimulation and measured after 6 hrs by ELISA (reference value: 472.3 +/- 25.8 pg/ml); type: functional; in short: as §1
[9] = test system: RAW264.7; test: Antiinflammatory activity in LPS-induced mouse RAW264.7 cells assessed as TNFalpha levels at 1.25 uM pretreated for 2 hrs followed by LPS stimulation and measured after 24 hrs by ELISA (reference value: 9653.7 +/- 377.3 pg/ml); type: functional; in short: as §1
[10] = test system: RAW264.7; test: Antiinflammatory activity in LPS-induced mouse RAW264.7 cells assessed as TNFalpha levels at 1.25 uM pretreated for 2 hrs followed by LPS stimulation and measured after 6 hrs by ELISA (reference value: 4377.1 +/- 318.6 pg/ml); type: functional; in short: as §1
[11] = test system: RAW264.7; test: Antiinflammatory activity in LPS-induced mouse RAW264.7 cells assessed as TNFalpha levels at 2.5 uM pretreated for 2 hrs followed by LPS stimulation and measured after 24 hrs by ELISA (reference value: 9653.7 +/- 377.3 pg/ml); type: functional; in short: as §1
[12] = test system: RAW264.7; test: Antiinflammatory activity in LPS-induced mouse RAW264.7 cells assessed as IL-6 levels at 10 uM pretreated for 2 hrs followed by LPS stimulation and measured after 6 hrs by ELISA (reference value: 472.3 +/- 25.8 pg/ml); type: functional; in short: as §1
[13] = test system: RAW264.7; test: Antiinflammatory activity in LPS-induced mouse RAW264.7 cells assessed as TNFalpha levels at 5 uM pretreated for 2 hrs followed by LPS stimulation and measured after 12 hrs by ELISA (reference value: 5313.7 +/- 420.9 pg/ml); type: functional; in short: as §1
[14] = test system: RAW264.7; test: Antiinflammatory activity in LPS-induced mouse RAW264.7 cells assessed as IL-6 levels at 1.25 uM pretreated for 2 hrs followed by LPS stimulation and measured after 24 hrs by ELISA (reference value: 1966.6 +/- 102.3 pg/ml); type: functional; in short: as §1

Transcription factor p65 (Mus musculus), sequence (Q04207 whole entry): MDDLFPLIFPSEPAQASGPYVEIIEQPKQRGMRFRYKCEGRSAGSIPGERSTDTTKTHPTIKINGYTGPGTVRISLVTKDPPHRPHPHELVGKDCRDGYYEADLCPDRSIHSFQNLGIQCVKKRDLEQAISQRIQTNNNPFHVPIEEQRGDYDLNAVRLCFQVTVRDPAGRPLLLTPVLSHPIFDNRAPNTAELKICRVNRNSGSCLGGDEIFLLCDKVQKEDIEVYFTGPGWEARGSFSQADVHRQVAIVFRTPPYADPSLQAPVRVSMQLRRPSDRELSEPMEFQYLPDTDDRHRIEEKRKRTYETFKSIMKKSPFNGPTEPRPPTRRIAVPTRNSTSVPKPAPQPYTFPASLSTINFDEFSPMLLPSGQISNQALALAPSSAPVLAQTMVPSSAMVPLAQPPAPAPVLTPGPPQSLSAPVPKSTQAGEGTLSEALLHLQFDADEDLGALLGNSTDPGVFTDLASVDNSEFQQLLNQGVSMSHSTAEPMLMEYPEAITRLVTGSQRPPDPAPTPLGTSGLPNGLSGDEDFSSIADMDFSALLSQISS

| SMILES | Activity [1] | Activity [2] | Activity [3] | viability at 48 h, 10 µM [4] | Activity [5] | inhibition [6] | inhibition [7] | Activity [8] | Activity [9] | Activity [10] | Activity [11] | Activity [12] | Activity [13] | Activity [14] |
| --- | --- | --- | --- | --- | --- | --- | --- | --- | --- | --- | --- | --- | --- | --- |
| CC1=C[C@H](O/C=C2/C(=O)O[C@@H]3c4ccccc4C[C@H]23)OC1=O | 387.1 pg/mL | 1351.9 pg/mL | 869 pg/mL | 100% | Active | Dose-dependent effect | Dose-dependent effect | 461.2 pg/mL | 9565.4 pg/mL | 4388.3 pg/mL | 9397.7 pg/mL | 302.3 pg/mL | 5036.1 pg/mL | 1892.3 pg/mL |
| CC1=C[C@@H](O/C=C2/C(=O)O[C@H]3c4ccccc4C[C@@H]23)OC1=O | 410.3 pg/mL | 1374.3 pg/mL | 998.2 pg/mL | 99.2% | Active | Dose-dependent effect | Dose-dependent effect | 470.1 pg/mL | 9582.9 pg/mL | 4367.3 pg/mL | 9444.5 pg/mL | 340.6 pg/mL | 5079.1 pg/mL | 1936.5 pg/mL |
